Measured values: ChEMBL document CHEMBL5512642, “Novel triterpenoid pyrones, phthalimides and phthalates are selectively cytotoxic in CCRF-CEM cancer cells - Synthesis, potency, and mitochondrial mechanism of action” (Eur J Med Chem, 2024)
Activity calls are given as the source filed them. The calls are words filed in the database; no cut-off is given here.

Tests used:
[1] = tested on: CCRF-CEM; assay: Cytotoxicity against human CCRF-CEM cells assessed as reduction in cell viability incubated for 72 hrs by MTS assay; format: functional, cell-based
[2] = tested on: CEM-DNR; assay: Cytotoxicity against human CEM-DNR cells assessed as reduction in cell viability incubated for 72 hrs by MTS assay; format: functional, cell-based
[3] = tested on: K562; assay: Cytotoxicity against human K562 cells assessed as reduction in cell viability incubated for 72 hrs by MTS assay; format: functional, cell-based; conditions: K562, 72 h
[4] = Cytotoxicity against human K562-Tax cells assessed as reduction in cell viability incubated for 72 hrs by MTS assay; format: functional, cell-based
[5] = tested on: A549; assay: Cytotoxicity against human A549 cells assessed as reduction in cell viability incubated for 72 hrs by MTS assay; format: functional, cell-based; conditions: A549, 72 h
[6] = tested on: HCT-116; assay: Cytotoxicity against human HCT-116 cells assessed as reduction in cell viability incubated for 72 hrs by MTS assay; format: functional, cell-based; conditions: HCT-116, 72 h
[7] = tested on: HCT 116 TP53(-/-); assay: Cytotoxicity against human HCT116-p53-null cells assessed as reduction in cell viability incubated for 72 hrs by MTS assay; format: functional, cell-based
[8] = tested on: U2OS; assay: Cytotoxicity against human U2OS cells assessed as reduction in cell viability incubated for 72 hrs by MTS assay; format: functional, cell-based
[9] = Cytotoxicity against human BJ cells assessed as reduction in cell viability incubated for 72 hrs by MTS assay; format: toxicity, cell-based
[10] = Cytotoxicity against human MRC5 cells assessed as reduction in cell viability incubated for 72 hrs by MTS assay; format: toxicity, cell-based
[11] = Stability in human plasma assessed as compound remaining measured 15 mins by RF-MS analysis; format: ADME, cell-free; conditions: read-out: Stability
Outline: (§1)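 Compounds incubated in human plasma in vitro for up to 2 h. Percent remaining sampled at 15, 30, 60 and 120 min. Run in triplicate.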

[12] = Stability in human plasma assessed as compound remaining measured 30 mins by RF-MS analysis; format: ADME, cell-free; conditions: read-out: Stability; outline: as §1
[13] = Stability in human plasma assessed as compound remaining measured 60 mins by RF-MS analysis; format: ADME, cell-free; conditions: read-out: Stability; outline: as §1
[14] = Stability in human plasma assessed as compound remaining measured 120 mins by RF-MS analysis; format: ADME, cell-free; conditions: read-out: Stability; outline: as §1
[15] = Plasma protein binding in human assessed as fraction bound at 10 uM by rapid equilibrium dialysis based RF-MS analysis; format: ADME, cell-free; conditions: read-out: PPB (converted)
Outline: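 Human plasma protein binding measured by equilibrium dialysis and reported as percent fraction bound. Run in triplicate.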

[16] = Apparent permeability of the compound in MDCK-MDR1 cells at 10 uM incubated for 1 hr by RF-MS analysis; format: ADME, cell-based, Canis lupus familiaris; conditions: dog
Outline: (§2)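 Caco-2 and MDCK-MDR1 monolayers; transport measured in both directions, apical→basolateral and basolateral→apical. Efflux ratio taken from the two directions; ER > 2 counted as active efflux. Compound recovery reported. Cell-based permeability runs done in duplicate.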

[17] = Efflux ratio of apparent permeability across basolateral to apical side over apical to basolateral side in MDCK-MDR1 cells; format: ADME, cell-based, Canis lupus familiaris; conditions: dog; outline: as §2
[18] = Apparent permeability of the compound across apical to basolateral side in MDCK-MDR1 cells assessed as compound recovery at 10 uM incubated for 1 hr by RF-MS analysis; format: ADME, cell-based, Canis lupus familiaris; conditions: dog, read-out: Activity; outline: as §2
[19] = Metabolic stability in human liver microsomes assessed as compound remaining at measured at 15 mins in presence of NADPH by RF-MS analysis; format: ADME, Microsome; conditions: read-out: Stability
Outline: (§3)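 Human liver microsomes with NADPH cofactor to assess phase I oxidation. Compound remaining sampled at 15, 30 and 60 min; intrinsic clearance derived and categorized. Run in triplicate.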

[20] = Metabolic stability in human liver microsomes assessed as compound remaining at measured at 30 mins in presence of NADPH by RF-MS analysis; format: ADME, Microsome; conditions: read-out: Stability; outline: as §3
[21] = Metabolic stability in human liver microsomes assessed as compound remaining at measured at 60 mins in presence of NADPH by RF-MS analysis; format: ADME, Microsome; conditions: read-out: Stability; outline: as §3
[22] = Apparent permeability of the compound in human Caco-2 cells; format: ADME, cell-based; outline: as §2
[23] = Efflux ratio of apparent permeability across basolateral to apical side over apical to basolateral side in human Caco-2 cells; format: ADME, cell-based; outline: as §2
[24] = Apparent permeability of the compound across apical to basolateral side in human Caco-2 cells assessed as compound recovery; format: ADME, cell-based; conditions: read-out: Activity; outline: as §2
[25] = tested on: CCRF-CEM; assay: Induction of apoptosis in human CCRF-CEM cells assessed as viable cells at 1 time IC50 incubated for 24 hrs by Annexin V and propidium iodide staining based flow cytometry analysis (reference value: 98%); format: functional
[26] = tested on: CCRF-CEM; assay: Induction of apoptosis in human CCRF-CEM cells assessed as early apoptotic cells at 1 time IC50 incubated for 24 hrs by Annexin V and propidium iodide staining based flow cytometry analysis (reference value: 1.4%); format: functional
[27] = tested on: CCRF-CEM; assay: Induction of apoptosis in human CCRF-CEM cells assessed as late apoptotic cells at 1 time IC50 incubated for 24 hrs by Annexin V and propidium iodide staining based flow cytometry analysis (reference value: 0.5%); format: functional
[28] = tested on: CCRF-CEM; assay: Induction of apoptosis in human CCRF-CEM cells assessed as necrotic cells at 1 time IC50 incubated for 24 hrs by Annexin V and propidium iodide staining based flow cytometry analysis (reference value: 0.1%); format: functional
[29] = tested on: CCRF-CEM; assay: Induction of apoptosis in human CCRF-CEM cells assessed as viable cells at 5 time IC50 incubated for 24 hrs by Annexin V and propidium iodide staining based flow cytometry analysis (reference value: 98%); format: functional
[30] = tested on: CCRF-CEM; assay: Induction of apoptosis in human CCRF-CEM cells assessed as early apoptotic cells at 5 time IC50 incubated for 24 hrs by Annexin V and propidium iodide staining based flow cytometry analysis (reference value: 1.4%); format: functional
[31] = tested on: CCRF-CEM; assay: Induction of apoptosis in human CCRF-CEM cells assessed as late apoptotic cells at 5 time IC50 incubated for 24 hrs by Annexin V and propidium iodide staining based flow cytometry analysis (reference value: 0.5%); format: functional
[32] = tested on: CCRF-CEM; assay: Induction of apoptosis in human CCRF-CEM cells assessed as necrotic cells at 5 time IC50 incubated for 24 hrs by Annexin V and propidium iodide staining based flow cytometry analysis (reference value: 0.; format: functional
[33] = tested on: CCRF-CEM; assay: Induction of apoptosis in human CCRF-CEM cells assessed as reduction in caspase-3 expression at 5 time of IC50 incubated for 24 hrs by Western blot analysis; format: functional, cell-based
Outline: (§4)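 Lysate 20 µg protein per lane on SDS-PAGE, transferred to nitrocellulose, blocked in 5% BSA/TBS-Tween. Probed overnight at 4 °C with anti-caspase-3, Bcl-2, Bcl-XL, β-actin, then HRP secondary 1 h. ECL chemiluminescence detection.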

[34] = tested on: CCRF-CEM; assay: Induction of apoptosis in human CCRF-CEM cells assessed as reduction in Bcl-2 expression at 5 time of IC50 incubated for 24 hrs by Western blot analysis; format: functional, cell-based; outline: as §4
[35] = tested on: CCRF-CEM; assay: Induction of apoptosis in human CCRF-CEM cells assessed as reduction in Bcl-XL expression at 5 time of IC50 incubated for 24 hrs by Western blot analysis; format: functional, cell-based; outline: as §4
[36] = tested on: CCRF-CEM; assay: Induction of mitochondrial membrane potential loss in human CCRF-CEM cells assessed as cells with depolarized mitochondria (P2 gate) by measuring green fluorescence intensity at 1 time IC50 incubated for 24 hrs by JC-1 staining based flow cytometry (reference value: 2.1%)
[37] = tested on: CCRF-CEM; assay: Induction of mitochondrial membrane potential loss in human CCRF-CEM cells assessed as cells with depolarized mitochondria (P2 gate) by measuring green fluorescence intensity at 5 time IC50 incubated for 24 hrs by JC-1 staining based flow cytometry (reference value: 2.1%)
[38] = tested on: CCRF-CEM; assay: Antimitotic activity against human CCRF-CEM cells assessed as decrease in cell division at 5 times of IC50; format: functional, cell-based
Outline: (§5)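 Mitotic fraction scored with the pH3 Ser10 marker and DNA synthesis with BrdU incorporation. For transcription, cells received a short BrU pulse after the 24 h pre-incubation. Read by flow cytometry against untreated cells.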

[39] = tested on: CCRF-CEM; assay: Antiproliferative activity against human CCRF-CEM cells assessed as inhibition of RNA synthesis at 5 time of IC50 by BrdU incorporation assay; format: functional, cell-based; conditions: in the assay text read “BrU incorporation assay” for “BrdU incorporation assay”; outline: as §5
[40] = tested on: CCRF-CEM; assay: Antiproliferative activity against human CCRF-CEM cells assessed as reduction cell population at 1 time of IC50 by BrdU incorporation assay; format: functional, cell-based; outline: as §5

SMILES | IC50 [1] [µM] | IC50 [2] [µM] | IC50 [3] [µM] | IC50 [4] [µM] | IC50 [5] [µM] | IC50 [6] [µM] | IC50 [7] [µM] | IC50 [8] [µM] | IC50 at 72 h [9] [µM] | IC50 at 72 h [10] [µM] | remaining at 0.25 h [11] [%] | remaining at 0.5 h [12] [%] | remaining at 1 h [13] [%] | remaining at 2 h [14] [%] | fraction unbound at 10 µM [15] | Papp at 1 h, 10 µM [16] [×10⁻⁶ cm/s] | efflux ratio [17] | recovery at 1 h, 10 µM [18] [%] | remaining at 0.25 h [19] [%] | remaining at 0.5 h [20] [%] | further results
C[C@H]1[C@H](C)CC[C@]2(C(=O)O)CC[C@]3(C)C(=CC[C@@H]4[C@@]5(C)CC6=C(C7C(=O)N(c8ccccc8)C(=O)C7C=C6C(F)(F)F)C(C)(C)[C@@H]5CC[C@]43C)[C@H]12 (stereo not given in full) | 4.3 | > 50 | 21 | 23 | 18 | 13 | 12 | 19 | 10 | > 50 | 102 | 99.6 | 102 | 94.2 | 0.292 | 0.33 | 8.17 | 60.5 | 82 | 64 | remaining at 1 h [21]: 45%; Papp [22]: 0.12 ×10⁻⁶ cm/s; efflux ratio [23]: 41.8; recovery [24]: 69.2%; Activity [25]: 93.6%; Activity [26]: 3.6%; Activity [27]: 2.8%; Activity [28]: 0%; Activity [29]: 82.2%; Activity [30]: 10.9%; Activity [31]: 6.9%; Activity [32]: 0%; Activity [33]: Active; Activity [34]: Active; Activity [35]: Active; Activity [36]: 0.6%; Activity [37]: 11.8%
C=C(C)[C@@H]1CC[C@]2(C(=O)O)CC[C@]3(C)[C@H](CC[C@@H]4[C@@]5(C)Cc6c(C(F)(F)F)cc(=O)oc6C(C)(C)[C@@H]5CC[C@]43C)[C@@H]12 | 4 | 7.8 | 22 | 10 | 16 | 13 | 15 | 18 | > 50 | 28 | 99.9 | 99.2 | 102 | 93.6 | 0.135 | 0.14 | 26 | 70.7 | 100 | 86 | remaining at 1 h [21]: 70%; Papp [22]: 0.04 ×10⁻⁶ cm/s; efflux ratio [23]: 28.4; recovery [24]: 104%; Activity [25]: 90.9%; Activity [26]: 5.3%; Activity [27]: 3.7%; Activity [28]: 0.1%; Activity [29]: 51.2%; Activity [30]: 17.3%; Activity [31]: 31.5%; Activity [32]: 0%; Activity [38]: Active; Activity [33]: Active; Activity [34]: Active; Activity [35]: Active; Activity [39]: Active; Activity [36]: 4.4%; Activity [37]: 30.2%
CC(C)[C@@H]1CC[C@]2(C(=O)O)CC[C@]3(C)[C@H](CC[C@@H]4[C@@]5(C)CC6=C(C7C(=O)N(c8ccccc8)C(=O)C7C=C6C(F)(F)F)C(C)(C)[C@@H]5CC[C@]43C)[C@@H]12 (stereo not given in full) | 4.5 | > 50 | 30 | > 50 | 18 | 29 | 28 | 4.8 | 25 | 28 | 99.2 | 102 | 96.7 | 89 | 0.403 | 0.05 | 71.8 | 86 | 92 | 92 | remaining at 1 h [21]: 56%; Papp [22]: 0.09 ×10⁻⁶ cm/s; efflux ratio [23]: 63.5; recovery [24]: 84.2%; Activity [25]: 92.4%; Activity [26]: 4.7%; Activity [27]: 2.9%; Activity [28]: 0%; Activity [29]: 90.3%; Activity [30]: 5.2%; Activity [31]: 4.5%; Activity [32]: 0%; Activity [38]: inactive; Activity [40]: Active; Activity [34]: Active; Activity [35]: Active; Activity [39]: Active; Activity [36]: 2.2%; Activity [37]: 6.7%
